High-throughput results as filed in PubChem BioAssay.
Shown are actives, neighbours in structure and some others; about 5.7% of the full set was active somewhere.
T cruzi inh: blocks replication of Trypanosoma cruzi; T. cruzi beta-gal in NIH3T3, luminescence, 90 h; inhibition, % (no concentration beside the values); actives 1.4% (n = 300,000);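 active = mean inhibition across valid replicates above about 55%, limit read from the data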;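 also: signal also drops with host cell toxicity which is not excluded here; 0% = plate median of DMSO wells and 100% = zero luminescence signal; higher percent means less beta-gal luminescence so fewer parasites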
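Read-out: Parasite load inhibition, % | Test system: Mouse NIH/3T3 fibroblasts infected with β-gal-expressing T. cruzi Tulahuen C4 | Amount: 5,000 cells/well | Medium: DMEM, 2% fetal bovine serum | Signal: GalScreen β-gal luminescence, detergent lysis, 60 min | Timing: 3 h attach, ≥90 h co-culture | Also added: Tulahuen C4 trypomastigotes, 5000/well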
Beta apoptosis: blocks beta cell apoptosis; protection from apoptosis, % (test concentration not listed); actives 0.8% (n = 300,000); AID 435005; INS-1E cytokine-induced death, ATP luminescence, 48 h; percent of positive-control rescue, neutral wells zero;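 active = Every replicate reaches about 75%, or at least half do and their mean reaches it too, limit read from the data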;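 also: 0% = cytokine-treated negative control wells and 100% = positive control rescue; higher means more ATP so stronger rescue from cytokine killing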
Calb FLC: C. albicans growth modulation with fluconazole. AID 1979. actives 0.57% (n = 300,000). C. albicans CaCi-2 + fluconazole, Alamar Blue growth, 48 h. growth inhibition, % (concentration not given with the values);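 active = growth inhibition above about 58% in most replicates, limit read from the data, passing the limit was not always enough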;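 also: all wells also contain fluconazole at 8 µg/ml as a sub-toxic cotreatment; 0% = median of DMSO wells and 100% = median of geldanamycin control wells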
SKKanGAS inh: inhibitors of SKKanGAS S. pyogenes growth in kanamycin (SK-promoter or general growth effect); inhibition, % at 7.5 µM; AID 1662; actives 1.3% (n = 300,000); BacTiter-Glo, 6 h;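 active = mean replicate score, as percent of positive control median, at least 50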;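 also: strain carries kanamycin resistance gene driven by streptokinase promoter and grows in 40 µg/ml kanamycin; loss of luminescence reflects streptokinase promoter inhibition or plain growth inhibition; 0% = median of DMSO wells and 100% = positive control at its reference dose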
Mdm2 MdmX PPI: disrupts the human Mdm2-MdmX interaction; inhibition, % at 8 µM; SaOS-2 split-luciferase Mdm2/MdmX complementation, luminescence; actives 3% (n = 330,000); AID 485346;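 active = inhibition of at least 50% at 8 µM in the primary screen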
Target sequence (O15151 whole entry, looked up): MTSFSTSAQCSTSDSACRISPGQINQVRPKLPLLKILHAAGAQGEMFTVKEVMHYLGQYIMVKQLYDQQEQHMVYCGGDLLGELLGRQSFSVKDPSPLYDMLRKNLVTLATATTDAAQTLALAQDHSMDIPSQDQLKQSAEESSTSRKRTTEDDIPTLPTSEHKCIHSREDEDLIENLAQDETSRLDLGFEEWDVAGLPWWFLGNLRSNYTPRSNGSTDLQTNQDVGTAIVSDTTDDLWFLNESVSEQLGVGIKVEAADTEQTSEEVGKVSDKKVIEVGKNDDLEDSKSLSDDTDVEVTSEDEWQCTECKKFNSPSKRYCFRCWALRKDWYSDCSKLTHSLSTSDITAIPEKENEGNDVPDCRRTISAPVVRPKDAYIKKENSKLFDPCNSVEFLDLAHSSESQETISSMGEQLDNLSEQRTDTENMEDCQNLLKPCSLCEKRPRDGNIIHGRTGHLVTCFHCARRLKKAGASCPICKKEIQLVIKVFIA
Target sequence (Q00987 whole entry, looked up): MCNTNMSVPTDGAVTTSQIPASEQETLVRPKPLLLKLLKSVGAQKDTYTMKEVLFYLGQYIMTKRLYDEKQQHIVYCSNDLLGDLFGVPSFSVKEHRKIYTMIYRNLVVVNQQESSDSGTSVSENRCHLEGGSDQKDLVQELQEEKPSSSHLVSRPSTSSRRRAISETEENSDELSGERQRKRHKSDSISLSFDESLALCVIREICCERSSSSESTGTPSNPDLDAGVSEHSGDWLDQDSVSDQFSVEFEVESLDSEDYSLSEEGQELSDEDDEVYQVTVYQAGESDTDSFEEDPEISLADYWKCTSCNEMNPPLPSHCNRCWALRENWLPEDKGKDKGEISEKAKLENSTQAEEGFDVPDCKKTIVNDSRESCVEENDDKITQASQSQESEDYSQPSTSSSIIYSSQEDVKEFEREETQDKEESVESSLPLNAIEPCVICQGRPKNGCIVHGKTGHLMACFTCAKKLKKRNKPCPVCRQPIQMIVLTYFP
CSC inhib: cancer stem cell inhibition; cancer stem cell-like cells viability, luminescence; actives 1.1% (n = 300,000); inhibition, % at 7.5 µM; in the data active = inhibition above about 75%; tested in HMLE shEcad cells
An asterisk follows results filed as active; ? = inconclusive; · = no result given.

SMILES	T cruzi inh	Beta apoptosis	Calb FLC	SKKanGAS inh	Mdm2 MdmX PPI	CSC inhib
O=C(Oc1ccc2ccc(=O)oc2c1)c1ccco1	64*	0	-4	2	26	0
CC(C)(C)c1ccc(C(=O)N2CCN(C(=O)c3ccco3)CC2)cc1	-10	·	1	50*	16	-1
COc1cc(-c2nc(-c3ccc(NC(=O)c4ccc(Br)o4)cc3)no2)cc(OC)c1OC	-4	58	20	-14	23	77*
COc1ccc(C(=O)NNC(=S)NC(=O)c2ccc(F)cc2)cc1Br	8	-1	5	103*	35	33
CC(C)Oc1ccc(C(=O)NN2C(=O)NC3(CCCCC3)C2=O)cc1	·	3	·	·	-8	·
CCN1CCN(C(=S)c2ccc(-c3ccccc3)cc2)CC1	18	-5	1	-3	-11	4
COc1ccccc1Nc1nc(NCC2CCCO2)c2ccccc2n1 (configuration not stated)	64*	·	-4	1	12	12
COc1cc(CC(=O)OCC(=O)NC2CCCCCC2)cc(OC)c1OC	·	5	·	·	9	17
CC(NC(=O)COC(=O)c1cc(NS(=O)(=O)c2ccc(Cl)c([N+](=O)[O-])c2)ccc1O)C1CC2CCC1C2 (configuration not stated)	0	-1	?	15	14	108*
CCC(C(=O)OCc1csc(CC(=O)Nc2ccccc2C)n1)c1ccccc1 (configuration not stated)	·	3	·	·	-10	·
CCCCN(C(=O)C1CCCC1)c1c(N)n(Cc2ccccc2)c(=O)[nH]c1=O	·	-4	·	·	23	14
O=c1c2ccc([N+](=O)[O-])cc2ncn1CCOc1ccccc1	66*	4	44	0	1	13
CCOC(=O)N1CCN(S(=O)(=O)c2ccc(C(=O)N(CCN(CC)CC)c3nc4c(C)cccc4s3)cc2)CC1	34	-1	2	3	19	-7
CCCC(NC(=O)c1ccc(Br)o1)c1nc2ccccc2[nH]1 (configuration not stated)	·	-4	·	·	24	4
Cc1ccc(Oc2ccccc2NC(=O)C2=COCCO2)cc1	7	-5	6	21	-17	-4
Clc1cc(Br)ccc1OCCOCCN1CCCC1	59*	0	-33	6	22	50
COc1cccc(-c2nc(NCC3CCCO3)c3ccccc3n2)c1O (configuration not stated)	22	-5	-6	9	-9	0
COc1cc(OC)cc(C(=O)Nc2nnc(-c3cccnc3)o2)c1	-9	2	-8	-2	18	10
CCCOc1ccc(C(=O)Nc2ccc3c(c2)OCO3)cc1	2	5	-12	-2	-108	58
c1ccc(COc2cccc(CNCc3cccnc3)c2)cc1	62*	·	-9	8	-28	3
O=C(Nc1ccc(O)c(-c2nc3ccccc3o2)c1)C1(c2ccc(Br)cc2)CCCC1	1	4	-5	7	20	84*
COc1cccc(/C=N/Nc2ccc(S(=O)(=O)O)cc2)c1O	-12	-6	-6	5	9	-10
CC1CCC(C(C)C)C(OC(=O)C[n+]2cccc(C(N)=O)c2)C1 (configuration not stated)	-9	-7	4	3	12	·
COc1cc(OC)c(NC(=O)Cn2cnc3sc(C)c(S(=O)(=O)N4CCOCC4)c3c2=O)cc1Cl	3	4	-8	0	12	-8
O=C(NNc1ccc(Cl)cc1)c1sccc1Cl	29	7	105*	3	-6	94*
SMILES	T cruzi inh	Beta apoptosis	Calb FLC	SKKanGAS inh	Mdm2 MdmX PPI	CSC inhib
COc1cc2ccccc2cc1C(=O)Nc1ccc(Cc2ccncc2)cc1	62*	32	26	26	29	97*
CSc1ccc(C2c3[nH]c4ccccc4c3CCN2C(=O)c2ccnn2C)cc1 (configuration not stated)	20	-2	92*	2	-21	28
COc1ccc(/C=N/Nc2nc(Nc3ccccc3)nc(N3CCCC3)n2)cc1	28	·	9	56*	-11	0
CS(=O)(=O)Cc1ccc(C(=O)NC2CCCc3ccccc32)cc1 (configuration not stated)	3	-4	5	5	27	·
COc1ccc2nc(NC(=S)N(C)C)sc2c1	60*	17	?	16	-176	-5
CCCCN(C(=O)Cc1ccc2c(c1)OCCO2)c1c(N)n(CC(C)C)c(=O)[nH]c1=O	·	·	·	·	1	·
Cc1ccc(C2CC(c3ccc(C)cc3)n3nc(N)nc3N2)cc1 (configuration not stated)	29	103*	-3	10	10	·
CCN1CCN(c2ncnc3c2cnn3-c2ccc(Cl)cc2)CC1	2	0	7	2	-34	28
Cc1[nH]n(-c2ccccc2)c(=O)c1N=Nc1cccc([N+](=O)[O-])c1	61*	-2	0	0	29	6
CC(C)[C@H](NC(=O)C1CCN(S(=O)(=O)c2ccc(F)cc2)CC1)C(=O)NCc1ccco1	10	-4	-6	-9	11	-13
CC(C)Oc1cc(O)c2c(=O)c(-c3ccc(O)cc3)coc2c1	24	·	-2	1	-134	52
CCN1C(=O)[C@H]2[C@@H](c3ccc(-c4ccccc4)cc3)N[C@@](CC(C)C)(C(=O)OC)[C@H]2C1=O	9	10	-6	9	30	24
Cc1nn(Cc2ccccc2)c(C)c1NC(=O)Cn1nc([N+](=O)[O-])c(Cl)c1C	17	-8	-14	-2	2	-12
Fc1cccc2sc(Nc3nnc(-c4ccco4)o3)nc12	23	27	85*	72*	4	23
CC(C)(C)C1CCC2(CC1)C(C#N)=C(SCC(=O)NC1CCCCC1)NC(=O)C2C#N (configuration not stated)	-5	107*	?	11	33	?
COc1ccc(-c2nnc(NC(=O)c3ccc(S(=O)(=O)N4COCC4(C)C)cc3)o2)cc1	62*	·	68	89*	43	29
COc1ccc(CNCCNC(=O)c2ccco2)c(OC)c1OC	-8	1	91*	-2	9	-6
